Data from ChEMBL document CHEMBL4152207, “Discovery of potent and selective BRD4 inhibitors capable of blocking TLR3-induced acute airway inflammation” (Eur J Med Chem, 2018).
Calls of active or inactive are those of the source. The calls are words filed in the database; no cut-off is given here.

Tests used:
[1] = system: Mus musculus; experiment: Toxicity in mouse assessed as effect on nuetrophils level at 1 to 50 mg/kg, ip dosed daily for 1 month; format: organism-based; conditions: in vivo
[2] = molecular target: Inhibitor of nuclear factor kappa-B kinase subunit epsilon (Homo sapiens) (UniProt Q14164); experiment: Inhibition of human recombinant IKKepsilon using Ulight-FLGFTYVAP as substrate after 90 mins relative to control; set-up: scale not given: the % may be the effect or the level left
[3] = AUC (0 to t) in rat at 10 mg/kg, iv; format: ADME, organism-based; conditions: in vivo
[4] = AUC (0 to t) in rat at 20 mg/kg, po; format: ADME, organism-based; conditions: in vivo
[5] = molecular target: Tyrosine-protein kinase Lck (Homo sapiens) (UniProt P06239); experiment: Inhibition of human recombinant LCK using Ulight-Poly GAT[EAY(1:1:1)]n as substrate after 10 mins relative to control; set-up: scale not given: the % may be the effect or the level left
[6] = molecular target: Cannabinoid receptor 1 (Homo sapiens) (UniProt P21554); experiment: Displacement of [3H]CP 55940 from human recombinant CB1 receptor at 10 uM after 120 mins by scintillation counting analysis relative to control
[7] = molecular target: Alpha-2A adrenergic receptor (Homo sapiens) (UniProt P08913); experiment: Binding affinity to adrenergic alpha2A receptor (unknown origin) at 10 uM by agonist radioligand assay relative to control
[8] = molecular target: Acetylcholinesterase (Homo sapiens) (UniProt P22303); experiment: Inhibition of human recombinant ACHE using acetylthiocholine as substrate after 30 mins by spectrophotometric relative to control; set-up: scale not given: the % may be the effect or the level left
In short: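 Run within a commercial off-target panel of receptors and enzymes, with compound tested at a single concentration of 10 μM.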

[9] = molecular target: Muscarinic acetylcholine receptor M1 (Homo sapiens) (UniProt P11229); experiment: Displacement of [125I]pirenzepine from human recombinant M1 receptor at 10 uM after 60 mins by scintillation counting analysis relative to control
[10] = molecular target: Cholecystokinin receptor type A (Homo sapiens) (UniProt P32238); experiment: Displacement of [125I]CCK-8s from human recombinant CCK1 receptor at 10 uM after 60 mins by scintillation counting analysis relative to control
[11] = molecular target: Adenosine receptor A2a (Homo sapiens) (UniProt P29274); experiment: Displacement of [3H]-CGS 21680 from human recombinant adenosine A2A receptor at 10 uM after 120 mins by scintillation counting analysis relative to control
[12] = molecular target: MAO-A (amine oxidase [flavin-containing] A) (Rattus norvegicus, UniProt P21396); experiment: Displacement of [3H]Ro 41-1049 from rat MAO-A at 10 uM after 120 mins by scintillation counting analysis relative to control; conditions: probe [3H]Ro 41-1049, read-out: Activity
[13] = molecular target: Prostaglandin G/H synthase 1 (Homo sapiens) (UniProt P23219); experiment: Inhibition of human recombinant COX1 using arachidonic acid as substrate after 3 mins by fluorimetric analysis; set-up: scale not given: the % may be the effect or the level left
[14] = system: Mus musculus; experiment: Toxicity in mouse assessed as effect on body weight at 1 to 50 mg/kg, ip dosed daily for 1 month; format: organism-based; conditions: in vivo
[15] = species: Rattus norvegicus; experiment: Displacement of [3H]flunitrazepam from rat brain central BZD at 10 uM after 60 mins by radioligand binding assay relative to control
[16] = system: Mus musculus; experiment: Toxicity in mouse assessed as effect on WBC levels at 1 to 50 mg/kg, ip dosed daily for 1 month; format: organism-based; conditions: in vivo
[17] = system: Mus musculus; experiment: Renal toxicity in mouse assessed as effect on BUN level at 1 to 50 mg/kg, ip dosed daily for 1 month; format: organism-based; conditions: in vivo
[18] = molecular target: Endothelin-1 receptor (Homo sapiens) (UniProt P25101); experiment: Displacement of [125I]endothelin-1 from human recombinant endothelin ETA receptor at 10 uM after 120 mins by scintillation counting analysis relative to control
[19] = system: Mus musculus; experiment: Renal toxicity in mouse assessed as effect on CRE level at 1 to 50 mg/kg, ip dosed daily for 1 month; format: organism-based; conditions: in vivo
[20] = system: Mus musculus; experiment: Pulmonary toxicity in mouse at 1 to 50 mg/kg, ip dosed daily for 1 month by histological analysis; format: organism-based; conditions: in vivo
[21] = system: Mus musculus; experiment: Anti-inflammatory activity in poly(I:C)-induced airway inflammation C57BL/6 mouse model assessed as reduction in mKC expression in lung at 10 mg/kg, ip administered 1 day prior to poly(I:C) stimulation and redosed on day 2 followed by poly(I:C) stimulation; format: functional, organism-based
In short: (§1)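 Male C57BL/6J mice, 12 weeks old, were given 10 mg/kg i.p. one day before stimulation. The next day they got a second dose, immediately followed by intranasal poly(I:C) (300 μg in 50 μL PBS) or PBS alone. Compound was taken up in DMSO and diluted in 10% hydroxypropyl β-cyclodextrin in PBS. Mice were euthanized one day later and lung tissue was collected for cytokine expression.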

[22] = molecular target: CREB-binding protein (Homo sapiens, UniProt Q92793); experiment: Inhibition of CBP (unknown origin) after 1 hr by TR-FRET assay
In short: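 Isolated bromodomain in a kit TR-FRET assay. Inhibitor series 0.01 nM to 100 μM, incubated 1 h at room temperature. Excitation 340 nm, emission read at 620 and 670 nm with 100 μs delay and 500 μs window. IC50 from the sigmoidal plot of the 670/620 ratio against concentration. Mean of at least two runs.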

[23] = molecular target: Histamine H1 receptor (Homo sapiens) (UniProt P35367); experiment: Displacement of [3H]pyrilamine from human recombinant histamine H1 receptor at 10 uM after 60 mins by scintillation counting analysis relative to control
[24] = species: Cavia porcellus; experiment: Binding affinity to guinea pig Sodium channel site 2 at 10 uM by antagonist radioligand assay relative to control; set-up: scale not given: the % may be the effect or the level left
[25] = Total clearance in rat at 10 mg/kg, iv; format: ADME, organism-based; conditions: in vivo
[26] = system: Mus musculus; experiment: Hepatotoxicity in mouse assessed as effect on ALT level at 1 to 50 mg/kg, ip dosed daily for 1 month; format: toxicity, organism-based; conditions: in vivo
In short: (§2)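 Groups of n = 5 mice were dosed daily at 1-50 mg/kg for one month. Liver function markers (albumin, globulin, ALK, ALT) were measured alongside body weight, blood counts and renal markers.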

[27] = system: Mus musculus; experiment: Hepatotoxicity in mouse assessed as effect on albumin level at 1 to 50 mg/kg, ip dosed daily for 1 month; format: toxicity, organism-based; conditions: in vivo; in short: as §2
[28] = system: Mus musculus; experiment: Toxicity in mouse assessed as effect on RBC levels at 1 to 50 mg/kg, ip dosed daily for 1 month; format: organism-based; conditions: in vivo
[29] = system: Mus musculus; experiment: Renal toxicity in mouse at 1 to 50 mg/kg, ip dosed daily for 1 month by histological analysis; format: organism-based; conditions: in vivo
[30] = molecular target: Glutamate [NMDA] receptor (Homo sapiens) (UniProt Q05586+Q12879+Q13224+O15399+O60391+Q14957+Q8TCU5); experiment: Binding affinity to NMDA receptor (unknown origin) at 10 uM by antgonist radioligand assay relative to control; format: protein-complex assay
[31] = system: Mus musculus; experiment: Anti-inflammatory activity in poly(I:C)-induced airway inflammation C57BL/6 mouse model assessed as reduction in mIL6 expression in lung at 10 mg/kg, ip administered 1 day prior to poly(I:C) stimulation and redosed on day 2 followed by poly(I:C) stimulation; format: functional, organism-based; in short: as §1
[32] = molecular target: cGMP-inhibited 3',5'-cyclic phosphodiesterase 3A (Homo sapiens) (UniProt Q14432); experiment: Displacement of [3H]cAMP from human recombinant PDE3A at 10 uM after 20 mins by scintillation counting analysis relative to control

Chain of CREB-binding protein (Q92793 whole entry): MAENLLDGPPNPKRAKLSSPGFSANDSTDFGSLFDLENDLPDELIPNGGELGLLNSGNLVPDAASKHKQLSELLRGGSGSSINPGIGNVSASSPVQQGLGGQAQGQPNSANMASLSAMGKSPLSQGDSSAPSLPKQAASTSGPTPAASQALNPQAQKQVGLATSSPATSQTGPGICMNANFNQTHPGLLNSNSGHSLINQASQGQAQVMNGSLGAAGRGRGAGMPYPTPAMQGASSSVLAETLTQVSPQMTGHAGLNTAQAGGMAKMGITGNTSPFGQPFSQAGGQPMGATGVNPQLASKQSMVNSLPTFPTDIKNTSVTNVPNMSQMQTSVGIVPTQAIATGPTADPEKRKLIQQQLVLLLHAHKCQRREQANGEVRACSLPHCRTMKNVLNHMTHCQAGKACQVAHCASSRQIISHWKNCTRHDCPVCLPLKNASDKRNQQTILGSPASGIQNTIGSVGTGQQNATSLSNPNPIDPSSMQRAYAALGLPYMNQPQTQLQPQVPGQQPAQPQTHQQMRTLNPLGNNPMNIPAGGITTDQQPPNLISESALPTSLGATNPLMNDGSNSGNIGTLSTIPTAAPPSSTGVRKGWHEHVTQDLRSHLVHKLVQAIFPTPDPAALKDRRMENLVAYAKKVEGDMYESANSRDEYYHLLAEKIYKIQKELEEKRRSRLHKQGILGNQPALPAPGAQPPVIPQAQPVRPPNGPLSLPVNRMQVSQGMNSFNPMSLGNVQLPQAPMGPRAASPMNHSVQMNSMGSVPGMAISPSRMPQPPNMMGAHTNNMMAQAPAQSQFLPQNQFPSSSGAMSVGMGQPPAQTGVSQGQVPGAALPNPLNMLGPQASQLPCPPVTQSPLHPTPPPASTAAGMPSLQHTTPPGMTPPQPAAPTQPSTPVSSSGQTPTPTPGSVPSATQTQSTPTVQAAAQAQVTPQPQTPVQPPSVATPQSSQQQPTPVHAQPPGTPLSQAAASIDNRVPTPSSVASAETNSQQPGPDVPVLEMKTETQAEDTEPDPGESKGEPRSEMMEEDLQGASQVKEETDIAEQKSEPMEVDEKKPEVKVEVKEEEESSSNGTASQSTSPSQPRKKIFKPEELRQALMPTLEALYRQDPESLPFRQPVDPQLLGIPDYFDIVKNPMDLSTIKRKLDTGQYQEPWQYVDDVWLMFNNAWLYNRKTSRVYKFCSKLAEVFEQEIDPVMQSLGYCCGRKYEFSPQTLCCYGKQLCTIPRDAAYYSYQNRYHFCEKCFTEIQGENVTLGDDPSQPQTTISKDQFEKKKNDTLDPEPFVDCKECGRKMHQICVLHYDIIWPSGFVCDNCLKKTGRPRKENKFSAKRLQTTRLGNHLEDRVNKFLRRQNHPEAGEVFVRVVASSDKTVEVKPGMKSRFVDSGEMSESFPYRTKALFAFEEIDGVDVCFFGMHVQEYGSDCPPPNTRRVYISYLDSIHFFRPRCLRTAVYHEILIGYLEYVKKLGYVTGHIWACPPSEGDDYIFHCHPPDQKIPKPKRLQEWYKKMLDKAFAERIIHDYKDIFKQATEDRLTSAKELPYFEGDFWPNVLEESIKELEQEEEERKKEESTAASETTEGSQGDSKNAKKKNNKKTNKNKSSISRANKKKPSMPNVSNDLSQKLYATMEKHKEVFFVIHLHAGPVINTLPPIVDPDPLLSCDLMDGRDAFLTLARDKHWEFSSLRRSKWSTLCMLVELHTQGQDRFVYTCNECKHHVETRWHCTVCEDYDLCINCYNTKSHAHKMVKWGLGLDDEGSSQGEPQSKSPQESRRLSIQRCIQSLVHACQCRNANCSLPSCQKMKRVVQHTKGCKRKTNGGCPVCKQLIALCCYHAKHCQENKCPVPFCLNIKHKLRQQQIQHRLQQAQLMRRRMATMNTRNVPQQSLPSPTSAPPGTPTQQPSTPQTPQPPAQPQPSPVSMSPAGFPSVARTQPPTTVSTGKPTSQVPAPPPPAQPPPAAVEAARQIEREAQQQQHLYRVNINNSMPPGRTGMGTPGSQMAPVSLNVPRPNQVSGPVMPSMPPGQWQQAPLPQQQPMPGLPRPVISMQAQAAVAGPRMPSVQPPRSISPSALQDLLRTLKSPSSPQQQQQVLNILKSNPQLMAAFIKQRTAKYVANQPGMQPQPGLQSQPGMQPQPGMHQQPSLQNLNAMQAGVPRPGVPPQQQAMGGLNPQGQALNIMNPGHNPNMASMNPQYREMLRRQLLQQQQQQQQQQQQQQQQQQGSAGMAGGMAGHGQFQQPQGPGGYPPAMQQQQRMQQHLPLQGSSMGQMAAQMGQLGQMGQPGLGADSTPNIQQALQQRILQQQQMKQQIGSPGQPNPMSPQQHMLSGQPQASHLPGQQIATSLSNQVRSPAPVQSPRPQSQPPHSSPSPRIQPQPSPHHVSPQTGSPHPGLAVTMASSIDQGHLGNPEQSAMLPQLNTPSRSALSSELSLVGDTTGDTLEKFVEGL
Chain of MAO-A (amine oxidase [flavin-containing] A) (P21396 whole entry): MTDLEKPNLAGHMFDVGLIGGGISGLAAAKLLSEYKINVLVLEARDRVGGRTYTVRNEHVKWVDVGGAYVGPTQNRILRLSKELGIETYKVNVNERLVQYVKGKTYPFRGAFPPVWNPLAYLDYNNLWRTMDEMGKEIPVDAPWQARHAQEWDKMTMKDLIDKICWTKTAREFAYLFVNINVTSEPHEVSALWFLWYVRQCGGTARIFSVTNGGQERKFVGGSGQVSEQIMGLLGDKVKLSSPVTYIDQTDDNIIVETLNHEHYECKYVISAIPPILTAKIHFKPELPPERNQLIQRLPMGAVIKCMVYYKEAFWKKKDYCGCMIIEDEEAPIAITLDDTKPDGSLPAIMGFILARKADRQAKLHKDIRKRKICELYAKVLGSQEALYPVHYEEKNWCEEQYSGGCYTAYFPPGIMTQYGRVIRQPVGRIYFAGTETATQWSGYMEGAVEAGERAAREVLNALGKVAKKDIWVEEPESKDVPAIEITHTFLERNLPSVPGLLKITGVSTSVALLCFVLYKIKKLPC
Chain of Inhibitor of nuclear factor kappa-B kinase subunit epsilon (Homo sapiens) (Q14164 whole entry): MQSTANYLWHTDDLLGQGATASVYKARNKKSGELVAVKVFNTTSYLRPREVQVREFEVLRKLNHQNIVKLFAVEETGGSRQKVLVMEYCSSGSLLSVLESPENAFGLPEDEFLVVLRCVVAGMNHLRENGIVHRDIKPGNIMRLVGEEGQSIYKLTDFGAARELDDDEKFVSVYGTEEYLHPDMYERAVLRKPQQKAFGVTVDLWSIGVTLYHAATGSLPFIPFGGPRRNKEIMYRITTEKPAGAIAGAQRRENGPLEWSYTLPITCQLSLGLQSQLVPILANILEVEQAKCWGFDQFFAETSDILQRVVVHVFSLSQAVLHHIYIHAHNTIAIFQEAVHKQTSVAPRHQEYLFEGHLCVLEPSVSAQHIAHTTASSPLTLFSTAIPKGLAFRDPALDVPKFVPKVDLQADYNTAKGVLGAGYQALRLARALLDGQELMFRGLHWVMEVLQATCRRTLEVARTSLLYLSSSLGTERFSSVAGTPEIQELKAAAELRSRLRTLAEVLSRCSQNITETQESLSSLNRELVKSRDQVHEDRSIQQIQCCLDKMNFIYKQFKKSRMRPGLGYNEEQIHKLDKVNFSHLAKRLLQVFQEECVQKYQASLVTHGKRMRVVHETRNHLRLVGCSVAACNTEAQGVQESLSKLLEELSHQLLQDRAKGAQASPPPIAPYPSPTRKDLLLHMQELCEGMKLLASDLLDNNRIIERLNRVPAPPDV
Chain of Tyrosine-protein kinase Lck (Homo sapiens) (P06239 2-509 limits assumed): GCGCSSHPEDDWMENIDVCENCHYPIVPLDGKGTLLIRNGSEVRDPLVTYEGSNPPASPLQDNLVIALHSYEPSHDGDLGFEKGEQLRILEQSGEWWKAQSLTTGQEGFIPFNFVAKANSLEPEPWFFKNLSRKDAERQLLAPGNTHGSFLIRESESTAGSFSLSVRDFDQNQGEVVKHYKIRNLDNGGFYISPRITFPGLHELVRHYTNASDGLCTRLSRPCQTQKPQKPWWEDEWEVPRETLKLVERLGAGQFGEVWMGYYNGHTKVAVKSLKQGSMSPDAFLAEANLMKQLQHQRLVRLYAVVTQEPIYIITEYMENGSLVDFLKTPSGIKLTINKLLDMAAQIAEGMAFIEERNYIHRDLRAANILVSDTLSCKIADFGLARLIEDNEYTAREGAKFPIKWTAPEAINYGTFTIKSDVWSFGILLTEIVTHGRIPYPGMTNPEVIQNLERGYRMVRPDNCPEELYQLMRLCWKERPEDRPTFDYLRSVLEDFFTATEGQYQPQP
Chain of Cholecystokinin receptor type A (Homo sapiens) (P32238 whole entry): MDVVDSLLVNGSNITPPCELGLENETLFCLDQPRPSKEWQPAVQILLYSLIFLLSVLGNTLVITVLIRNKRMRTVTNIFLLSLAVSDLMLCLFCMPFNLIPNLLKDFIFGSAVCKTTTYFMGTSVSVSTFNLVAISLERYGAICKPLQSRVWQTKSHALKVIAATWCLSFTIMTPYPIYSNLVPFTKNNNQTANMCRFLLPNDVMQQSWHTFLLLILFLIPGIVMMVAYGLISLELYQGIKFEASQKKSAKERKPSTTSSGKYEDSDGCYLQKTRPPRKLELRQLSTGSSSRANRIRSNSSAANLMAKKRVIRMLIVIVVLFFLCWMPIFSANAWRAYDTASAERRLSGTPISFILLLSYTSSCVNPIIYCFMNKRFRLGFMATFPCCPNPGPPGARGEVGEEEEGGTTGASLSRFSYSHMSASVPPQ
Chain of Adenosine receptor A2a (Homo sapiens) (P29274 whole entry): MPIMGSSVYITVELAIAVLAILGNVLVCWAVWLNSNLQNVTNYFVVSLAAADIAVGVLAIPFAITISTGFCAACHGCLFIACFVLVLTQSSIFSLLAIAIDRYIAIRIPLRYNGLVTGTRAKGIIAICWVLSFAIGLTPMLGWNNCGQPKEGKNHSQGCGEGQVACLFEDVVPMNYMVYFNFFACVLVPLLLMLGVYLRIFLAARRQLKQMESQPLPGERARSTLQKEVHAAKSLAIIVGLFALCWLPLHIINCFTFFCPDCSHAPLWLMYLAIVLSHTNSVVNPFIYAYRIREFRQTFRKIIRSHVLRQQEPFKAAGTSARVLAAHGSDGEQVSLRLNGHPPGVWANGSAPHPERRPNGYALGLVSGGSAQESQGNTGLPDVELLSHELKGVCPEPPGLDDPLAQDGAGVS

SMILES: Cc1cc(/N=N/c2ccc(S(=O)(=O)NC3CCCC3)cc2)c(N)cc1O
- Activity [1]: Non-Toxic
- Activity [2]: -26.2%
- AUC(0-t) [3]: 11400 ng·h/mL
- AUC(0-t) [4]: 104 ng·h/mL
- Activity [5]: -20.6%
- Activity [6]: 24.7%
- Activity [7]: 3%
- Activity [8]: 11.7%
- Activity [9]: -1.5%
- Activity [10]: 17.4%
- Activity [11]: 38.1%
- inhibition at 2 h, 10 µM [12]: 49.8%
- Activity [13]: 28.2 to 41.6%
- Activity [14]: Non-Toxic
- Activity [15]: 8.3%
- Activity [16]: Non-Toxic
- Activity [17]: Non-Toxic
- Activity [18]: -4.3%
- Activity [19]: Non-Toxic
- Activity [20]: Non-Toxic
- Activity [21]: Active
- IC50 [22]: > 10 µM
- Activity [23]: 7.1%
- Activity [24]: 27.7%
- clearance [25]: 14.7 mL/min/kg
- Activity [26]: Non-Toxic
- Activity [27]: Non-Toxic
- Activity [28]: Non-Toxic
- Activity [29]: Non-Toxic
- Activity [30]: 17%
- Activity [31]: Active
- Activity [32]: 46%
